From ChEMBL document CHEMBL1157268, “ent-Labdane diterpenoids from Andrographis paniculata” (2006)
Activity calls are given as the source filed them. The rule behind the calls is not given here.

Columns and labels:
Bacillus subtilis = assay: Antimicrobial activity against Bacillus subtilis at 10 ug/ml by disk diffusion assay; format: functional; conditions: for zone of inhibition at 10 µg/mL: read-out: IZ
In short: (§1)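 Qualitative screen on agar plates: each diterpenoid applied to disks at 10 µg/mL and tested in parallel against eight strains (B. subtilis, S. aureus, E. coli, M. luteus, S. lutea, C. albicans, C. sake, A. niger). Growth inhibition was scored as a clear inhibition zone around the disk, with zone diameter in mm as the read-out.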

Staphylococcus aureus = assay: Antimicrobial activity against Staphylococcus aureus at 10 ug/ml by disk diffusion assay; format: functional, organism-based; in short: as §1
Escherichia coli = assay: Antimicrobial activity against Escherichia coli at 10 ug/ml by disk diffusion assay; format: functional, organism-based; in short: as §1
Micrococcus luteus = assay: Antimicrobial activity against Micrococcus luteus at 10 ug/ml by disk diffusion assay; format: functional, organism-based; in short: as §1
Candida albicans = assay: Antimicrobial activity against Candida albicans at 10 ug/ml by disk diffusion assay; format: functional, organism-based; in short: as §1
[Candida] sake = Antimicrobial activity against Candida sake at 10 ug/ml by disk diffusion assay; format: functional, organism-based; in short: as §1
Aspergillus niger = assay: Antimicrobial activity against Aspergillus niger at 10 ug/ml by disk diffusion assay; format: functional, organism-based; in short: as §1

SMILES: C=C1CC[C@@H]2[C@](C)(CO)[C@H](O)CC[C@@]2(C)[C@@H]1C[C@@H](O)C1C(=O)OC[C@H]1O (stereo not given in full)
- Activity (Bacillus subtilis): inactive
- Activity (Staphylococcus aureus): inactive
- Activity (Escherichia coli): inactive
- Activity (Micrococcus luteus): inactive
- Activity (Candida albicans): inactive
- Activity ([Candida] sake): inactive
- Activity (Aspergillus niger): inactive

SMILES: C=C1CC[C@@H]2[C@](C)(CO)[C@H](O)CC[C@@]2(C)[C@@H]1CCC1=CCOC1=O
- Activity (Bacillus subtilis): inactive
- Activity (Staphylococcus aureus): inactive
- Activity (Escherichia coli): inactive
- Activity (Micrococcus luteus): inactive
- Activity (Candida albicans): inactive
- Activity ([Candida] sake): inactive
- Activity (Aspergillus niger): inactive

SMILES: C=C1CC[C@H]2[C@@](C)(CC[C@@H](O)[C@@]2(C)CO)[C@@H]1C(=O)/C=C1\CCOC1=O
- Activity (Bacillus subtilis): inactive
- Activity (Staphylococcus aureus): inactive
- Activity (Escherichia coli): inactive
- Activity (Micrococcus luteus): inactive
- Activity (Candida albicans): inactive
- Activity ([Candida] sake): inactive
- Activity (Aspergillus niger): inactive

SMILES: C=C1CC[C@@H]2[C@](C)(CO)[C@H](O)CC[C@@]2(C)[C@@H]1C/C=C1/C(=O)OC[C@H]1O
- Activity (Bacillus subtilis): inactive
- Activity (Staphylococcus aureus): inactive
- Activity (Escherichia coli): inactive
- Activity (Micrococcus luteus): inactive
- Activity (Candida albicans): inactive
- Activity ([Candida] sake): inactive
- Activity (Aspergillus niger): inactive

SMILES: C=C1CC[C@@H]2[C@](C)(CO)CCC[C@@]2(C)[C@@H]1CCC1=CCOC1=O [ANDROGRAPANIN]
- zone of inhibition at 10 µg/mL (Bacillus subtilis): 7 mm
- Activity (Staphylococcus aureus): inactive
- Activity (Escherichia coli): inactive
- Activity (Micrococcus luteus): inactive
- Activity (Candida albicans): inactive
- Activity ([Candida] sake): inactive
- Activity (Aspergillus niger): inactive

SMILES: C=C1CC[C@@H]2[C@](C)(CO[C@@H]3O[C@H](CO)[C@@H](O)[C@H](O)[C@H]3O)CCC[C@@]2(C)[C@@H]1CCC1=CCOC1=O
- Activity (Bacillus subtilis): inactive
- Activity (Staphylococcus aureus): inactive
- Activity (Escherichia coli): inactive
- Activity (Micrococcus luteus): inactive
- Activity (Candida albicans): inactive
- Activity ([Candida] sake): inactive
- Activity (Aspergillus niger): inactive

SMILES: C=C1CC[C@@H]2[C@](C)(CO[C@@H]3O[C@H](CO)[C@@H](O)[C@H](O)[C@H]3O)[C@H](O)CC[C@@]2(C)[C@@H]1CCC1=CCOC1=O
- Activity (Bacillus subtilis): inactive
- Activity (Staphylococcus aureus): inactive
- Activity (Escherichia coli): inactive
- Activity (Micrococcus luteus): inactive
- Activity (Candida albicans): inactive
- Activity ([Candida] sake): inactive
- Activity (Aspergillus niger): inactive

SMILES: C=C1CC[C@@H]2[C@](C)(CO)[C@H](O)CC[C@@]2(C)[C@@H]1C/C=C1\C(=O)OCC1O (stereo not given in full) [ISOANDROGRAPHOLIDE]
- zone of inhibition at 10 µg/mL (Bacillus subtilis): 7 mm
- Activity (Staphylococcus aureus): inactive
- Activity (Escherichia coli): inactive
- Activity (Micrococcus luteus): inactive
- Activity (Candida albicans): inactive
- Activity ([Candida] sake): inactive
- Activity (Aspergillus niger): inactive

SMILES: C=C1CCC2C(C)(CO)C(O)CCC2(C)C1/C=C/C1=CC(C2(CCC3=CCOC3=O)C(=C)CCC3C(C)(CO)C(O)CCC32C)OC1=O (stereo not given)
- Activity (Bacillus subtilis): inactive
- Activity (Staphylococcus aureus): inactive
- Activity (Escherichia coli): inactive
- Activity (Micrococcus luteus): inactive
- Activity (Candida albicans): inactive
- Activity ([Candida] sake): inactive
- Activity (Aspergillus niger): inactive

SMILES: C=C1CC[C@@H]2[C@](C)(CO)[C@H](O)CC[C@@]2(C)[C@@H]1C(O)/C=C1\CCOC1=O (stereo not given in full)
- Activity (Bacillus subtilis): inactive
- Activity (Staphylococcus aureus): inactive
- Activity (Escherichia coli): inactive
- Activity (Micrococcus luteus): inactive
- Activity (Candida albicans): inactive
- Activity ([Candida] sake): inactive
- Activity (Aspergillus niger): inactive

SMILES: C=C1CC[C@@H]2[C@](C)(CO)[C@H](O)CC[C@@]2(C)[C@@H]1C[C@@H](O)C1=CCOC1=O
- zone of inhibition at 10 µg/mL (Bacillus subtilis): 7 mm
- Activity (Staphylococcus aureus): inactive
- Activity (Escherichia coli): inactive
- Activity (Micrococcus luteus): inactive
- Activity (Candida albicans): inactive
- Activity ([Candida] sake): inactive
- Activity (Aspergillus niger): inactive

SMILES: C=C1CC[C@@H]2[C@](C)(CO[C@@H]3O[C@H](CO)[C@@H](O)[C@H](O)[C@H]3O[C@@H]3OC[C@](O)(CO)[C@H]3O)CCC[C@@]2(C)[C@@H]1CCC1=CCOC1=O
- Activity (Bacillus subtilis): inactive
- Activity (Staphylococcus aureus): inactive
- Activity (Escherichia coli): inactive
- Activity (Micrococcus luteus): inactive
- Activity (Candida albicans): inactive
- Activity ([Candida] sake): inactive
- Activity (Aspergillus niger): inactive

SMILES: C[C@]1(CO)[C@H]2CC[C@H](CO)[C@@H](CCC3=CCOC3=O)[C@]2(C)CC[C@H]1O
- Activity (Bacillus subtilis): inactive
- Activity (Staphylococcus aureus): inactive
- Activity (Escherichia coli): inactive
- Activity (Micrococcus luteus): inactive
- Activity (Candida albicans): inactive
- Activity ([Candida] sake): inactive
- Activity (Aspergillus niger): inactive

SMILES: C=C1CC[C@@H]2[C@](C)(CO)[C@H](O[C@@H]3O[C@H](CO)[C@@H](O)[C@H](O)[C@H]3O)CC[C@@]2(C)[C@@H]1C/C=C1/C(=O)OC[C@H]1O
- Activity (Bacillus subtilis): inactive
- Activity (Staphylococcus aureus): inactive
- Activity (Escherichia coli): inactive
- Activity (Micrococcus luteus): inactive
- Activity (Candida albicans): inactive
- Activity ([Candida] sake): inactive
- Activity (Aspergillus niger): inactive

SMILES: C=C1CC[C@@H]2[C@](C)(CO)[C@H](O)CC[C@@]2(C)[C@@H]1/C=C/C1=CCOC1=O
- zone of inhibition at 10 µg/mL (Bacillus subtilis): 7 mm
- Activity (Staphylococcus aureus): inactive
- Activity (Escherichia coli): inactive
- Activity (Micrococcus luteus): inactive
- Activity (Candida albicans): inactive
- Activity ([Candida] sake): inactive
- Activity (Aspergillus niger): inactive

SMILES: C=C1CC[C@H]2[C@@](C)(CCC[C@@]2(C)C(=O)O[C@@H]2O[C@H](CO)[C@@H](O)[C@H](O)[C@H]2O)[C@@H]1CC/C(=C/CO)CO
- Activity (Bacillus subtilis): inactive
- Activity (Staphylococcus aureus): inactive
- Activity (Escherichia coli): inactive
- Activity (Micrococcus luteus): inactive
- Activity (Candida albicans): inactive
- Activity ([Candida] sake): inactive
- Activity (Aspergillus niger): inactive

SMILES: C[C@]1(CO)[C@H]2CC[C@]3(CO3)[C@@H](CCC3=CCOC3=O)[C@]2(C)CC[C@H]1O
- Activity (Bacillus subtilis): inactive
- Activity (Staphylococcus aureus): inactive
- Activity (Escherichia coli): inactive
- Activity (Micrococcus luteus): inactive
- Activity (Candida albicans): inactive
- Activity ([Candida] sake): inactive
- Activity (Aspergillus niger): inactive

SMILES: C=C1CC[C@@H]2C(C)(C)[C@H](O[C@@H]3O[C@H](CO)[C@@H](O)[C@H](O)[C@H]3O)CC[C@@]2(C)[C@@H]1CCC1=CCOC1=O
- Activity (Bacillus subtilis): inactive
- Activity (Staphylococcus aureus): inactive
- Activity (Escherichia coli): inactive
- Activity (Micrococcus luteus): inactive
- Activity (Candida albicans): inactive
- Activity ([Candida] sake): inactive
- Activity (Aspergillus niger): inactive

SMILES: C=C1CC[C@@H]2[C@](C)(CO[C@@H]3O[C@H](CO)[C@@H](O)[C@H](O)[C@H]3O)[C@H](O)CC[C@@]2(C)[C@@H]1/C=C/C1=CCOC1=O
- Activity (Bacillus subtilis): inactive
- Activity (Staphylococcus aureus): inactive
- Activity (Escherichia coli): inactive
- Activity (Micrococcus luteus): inactive
- Activity (Candida albicans): inactive
- Activity ([Candida] sake): inactive
- Activity (Aspergillus niger): inactive

SMILES: C=C1CC[C@@H]2[C@](C)(CO[C@@H]3O[C@H](CO)[C@@H](O)[C@H](O)[C@H]3O)[C@H](O)CC[C@@]2(C)[C@@H]1C/C=C1/C(=O)OC[C@H]1O
- Activity (Bacillus subtilis): inactive
- Activity (Staphylococcus aureus): inactive
- Activity (Escherichia coli): inactive
- Activity (Micrococcus luteus): inactive
- Activity (Candida albicans): inactive
- Activity ([Candida] sake): inactive
- Activity (Aspergillus niger): inactive
